EC50, T1/2 and Kd data for 10 compounds are collected here from ChEMBL document CHEMBL4680066, “Deacylcortivazol-like pyrazole regioisomers reveal a more accommodating expanded binding pocket for the glucocorticoid receptor” (RSC Med Chem, 2021).

The first assay deals with REH. Put plainly: Cytotoxicity against human REH cells overexpressing GR assessed as reduction in cell viability measured after 3 days by resazurin based assay. It counts as functional. Particulars: Homo sapiens, REH, 72 h; read-out: EC50; call rule not given here. The procedure, abridged:
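REH B-ALL cells (naturally GR-null) were lentivirally infected with GFP-T2A-GR, and the top 10% GFP sorted population was used. Cells grown in RPMI + 10% FBS, seeded at 9,000 cells/well in 384-well format. DMSO serial dilutions (2500 µM to 0.01 µM stocks) were diluted 1:500 and then added 1:1, giving 0.1% final DMSO. Exposure 72 h. Read-out: PrestoBlue fluorescence (Ex 560/Em 590), normalized to DMSO-only wells. EC50 by 4-parameter fit per replicate, at least 6 replicates.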
(In general: Resazurin is reduced to fluorescent resorufin, in cell work by metabolically active cells.)
As for `C[C@]12Cc3cn(-c4ccccc4)nc3C=C1CC[C@@H]1[C@@H]2[C@@H](O)C[C@@]2(C)[C@H]1CC[C@]2(O)C(=O)CO`, the EC50 – broadly, the midpoint of the concentration-response curve – was 1.3 nM.
On to `C[C@]12Cc3cnn(-c4ccc(F)cc4)c3C=C1CC[C@@H]1[C@@H]2[C@@H](O)C[C@@]2(C)[C@H]1CC[C@]2(O)C(=O)CO`, for which the half-maximal effective concentration (EC50) worked out at 1.4 nM.
In the case of `Cc1ccc(-n2cc3c(n2)C=C2CC[C@@H]4[C@H]([C@@H](O)C[C@@]5(C)[C@H]4CC[C@]5(O)C(=O)CO)[C@@]2(C)C3)cc1`, the 50% effective concentration (EC50) was 7270 nM.
On to `C[C@]12Cc3cnn(-c4ccccc4)c3C=C1CC[C@@H]1[C@@H]2[C@@H](O)C[C@@]2(C)[C@H]1CC[C@]2(O)C(=O)CO`, for which the EC50 came out at 2.3 nM.
Turning to `CCCCCCn1ncc2c1C=C1CC[C@@H]3[C@H]([C@@H](O)C[C@@]4(C)[C@H]3CC[C@]4(O)C(=O)CO)[C@@]1(C)C2`, the half-maximal effective concentration (EC50) was 27 nM.
With `C[C@@H]1C[C@H]2[C@@H]3CCC4=CC(=O)C=C[C@]4(C)[C@@]3(F)[C@@H](O)C[C@]2(C)[C@@]1(O)C(=O)CO` [DEXAMETHASONE], the concentration for a half-maximal effect (EC50) is 6.7 nM.
Same read-out and setting: with `COc1cccc(-n2ncc3c2C=C2CC[C@@H]4[C@H]([C@@H](O)C[C@@]5(C)[C@H]4CC[C@]5(O)C(=O)CO)[C@@]2(C)C3)c1` the figure was 346 nM.
Turning to `C[C@]12Cc3cn(-c4ccc(F)cc4)nc3C=C1CC[C@@H]1[C@@H]2[C@@H](O)C[C@@]2(C)[C@H]1CC[C@]2(O)C(=O)CO`, the EC50 is 225 nM.

Still in this assay, the particulars now being: reh.
For `CCCCCCn1cc2c(n1)C=C1CC[C@@H]3[C@H]([C@@H](O)C[C@@]4(C)[C@H]3CC[C@]4(O)C(=O)CO)[C@@]1(C)C2`, the EC50 entry is on record as “Not Active”.

The target of a further assay is T1, Glucocorticoid receptor (Homo sapiens) (UniProt P04150).
T1 sequence (whole entry): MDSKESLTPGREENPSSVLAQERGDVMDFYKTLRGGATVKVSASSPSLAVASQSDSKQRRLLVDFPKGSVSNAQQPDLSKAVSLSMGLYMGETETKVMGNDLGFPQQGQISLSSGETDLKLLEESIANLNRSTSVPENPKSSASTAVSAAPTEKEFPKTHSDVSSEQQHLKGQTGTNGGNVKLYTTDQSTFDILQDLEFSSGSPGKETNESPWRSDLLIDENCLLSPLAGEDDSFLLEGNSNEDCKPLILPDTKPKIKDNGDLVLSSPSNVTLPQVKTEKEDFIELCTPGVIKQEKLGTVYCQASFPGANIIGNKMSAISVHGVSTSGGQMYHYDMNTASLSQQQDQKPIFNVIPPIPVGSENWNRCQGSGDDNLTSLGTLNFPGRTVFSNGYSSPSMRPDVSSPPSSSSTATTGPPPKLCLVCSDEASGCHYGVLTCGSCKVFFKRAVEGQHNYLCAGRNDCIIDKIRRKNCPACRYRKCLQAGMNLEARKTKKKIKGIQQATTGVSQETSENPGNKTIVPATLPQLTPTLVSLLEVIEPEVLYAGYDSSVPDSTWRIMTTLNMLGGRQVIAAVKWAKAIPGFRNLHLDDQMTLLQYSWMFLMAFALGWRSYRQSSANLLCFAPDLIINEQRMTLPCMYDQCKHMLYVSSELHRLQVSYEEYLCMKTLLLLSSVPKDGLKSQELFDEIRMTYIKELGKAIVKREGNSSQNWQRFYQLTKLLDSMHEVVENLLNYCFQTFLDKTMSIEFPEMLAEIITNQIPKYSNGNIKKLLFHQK
Particulars: HEK293T, filed as modulator, time 22.0 min.
Turning to `C[C@]12Cc3cn(-c4ccccc4)nc3C=C1CC[C@@H]1[C@@H]2[C@@H](O)C[C@@]2(C)[C@H]1CC[C@]2(O)C(=O)CO`, the T1/2 turned out to be 2.63 min.
For the compound `C[C@]12Cc3cnn(-c4ccc(F)cc4)c3C=C1CC[C@@H]1[C@@H]2[C@@H](O)C[C@@]2(C)[C@H]1CC[C@]2(O)C(=O)CO`, the T1/2 amounted to 2.2 min.
`C[C@]12Cc3cnn(-c4ccccc4)c3C=C1CC[C@@H]1[C@@H]2[C@@H](O)C[C@@]2(C)[C@H]1CC[C@]2(O)C(=O)CO` gave a T1/2 of 2.67 min.
The compound `CCCCCCn1ncc2c1C=C1CC[C@@H]3[C@H]([C@@H](O)C[C@@]4(C)[C@H]3CC[C@]4(O)C(=O)CO)[C@@]1(C)C2` yielded a T1/2 of 2.1 min.
The compound `COc1cccc(-n2ncc3c2C=C2CC[C@@H]4[C@H]([C@@H](O)C[C@@]5(C)[C@H]4CC[C@]5(O)C(=O)CO)[C@@]2(C)C3)c1` showed a T1/2 of 4.17 min.
The same measure, in the same setting: with `C[C@]12Cc3cn(-c4ccc(F)cc4)nc3C=C1CC[C@@H]1[C@@H]2[C@@H](O)C[C@@]2(C)[C@H]1CC[C@]2(O)C(=O)CO` the figure was 4.33 min.

A further assay concerns the target T2, Glucocorticoid receptor (Homo sapiens, UniProt P04150).
T2 sequence (P04150 whole entry): T1 sequence (whole entry)
Put plainly: Induction of translocation of human glucocorticoid receptor expressed in HEK293T cells transduced with lentiviral vector expressing H2B-mCherry and GFP-GR assessed as effective dissociation constant measured every 130 sec for 22 mins by fluorescence imaging analysis. It counts as cell-based. The note with it: hek293t.
Consider `COc1cccc(-n2cc3c(n2)C=C2CC[C@@H]4[C@H]([C@@H](O)C[C@@]5(C)[C@H]4CC[C@]5(O)C(=O)CO)[C@@]2(C)C3)c1`, for which the dissociation constant Kd (commonly the equilibrium constant for the complex coming apart) was “Not Active”.

Still in this assay, the particulars now being: read-out: Kd.
With `C[C@]12Cc3cn(-c4ccccc4)nc3C=C1CC[C@@H]1[C@@H]2[C@@H](O)C[C@@]2(C)[C@H]1CC[C@]2(O)C(=O)CO`, the dissociation constant Kd was found to be 2.2 nM.
Regarding `C[C@]12Cc3cnn(-c4ccc(F)cc4)c3C=C1CC[C@@H]1[C@@H]2[C@@H](O)C[C@@]2(C)[C@H]1CC[C@]2(O)C(=O)CO`, the Kd is 2.6 nM.
Turning to `Cc1ccc(-n2cc3c(n2)C=C2CC[C@@H]4[C@H]([C@@H](O)C[C@@]5(C)[C@H]4CC[C@]5(O)C(=O)CO)[C@@]2(C)C3)cc1`, the Kd came out at 883 nM.
Regarding `C[C@]12Cc3cnn(-c4ccccc4)c3C=C1CC[C@@H]1[C@@H]2[C@@H](O)C[C@@]2(C)[C@H]1CC[C@]2(O)C(=O)CO`, the equilibrium dissociation constant (Kd) was found to be 2.2 nM.
For the compound `CCCCCCn1ncc2c1C=C1CC[C@@H]3[C@H]([C@@H](O)C[C@@]4(C)[C@H]3CC[C@]4(O)C(=O)CO)[C@@]1(C)C2`, the Kd was 9 nM.
Still for that read-out and setting: under `C[C@]12Cc3cn(-c4ccc(F)cc4)nc3C=C1CC[C@@H]1[C@@H]2[C@@H](O)C[C@@]2(C)[C@H]1CC[C@]2(O)C(=O)CO` stands 138 nM.
